Assay outcomes as filed in PubChem.
UHRF1 MBD2 ctr = UHRF1 methyl-DNA binding inhibition; inhibition, % at 4.4 µM; 370,000 tested, 0.75% active; UHRF1 binding to methylated oligo, TR-FRET; Q96T88;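 further: UHRF1 SRA domain binding a hemimethylated CpG hairpin DNA probe; 0% = median of test compound wells and 100% = reference inhibitor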
TDP2 inh = TDP2 (human) inhibition, absorbance primary screen. 370,000 tested, 0.34% active. inhibition, % at 12.8 µM. AID 720702. O95551. recombinant TDP2, T5PNP hydrolysis, p-nitrophenol absorbance 415 nm;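 active means inhibition above the mean of all tested compounds plus 3 SD, set per campaign, cut at about 25% in these data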;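 further: 0% = DMSO with enzyme and 100% = buffer with substrate but no TDP2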
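Assay system: recombinant human TDP2 / Reagent: T5PNP substrate at 5 mM, a TopII-DNA adduct mimic / Measured by: epi absorbance from released p-nitrophenol / Evaluation: % inhibition relative to enzyme-containing and enzyme-free wells / Control set: enzyme-free and DMSO wells / Replicates: each compound tested once, singlicate / Schedule: enzyme reaction with compound for 2 h at 37 °C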
core dimer inh = HCV core protein dimerization inhibition | TR-FRET GST/Flag-core106 dimerization, 1536-well | inhibition, % at 5 µM | 300,000 tested, 0.33% active | AID 1899;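 active means inhibition above the mean of all tested compounds plus 3 SD, set per screening campaign, cut at about 45% in these data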
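test system = GST/Flag-tagged HCV core106 proteins | probe or stimulus = Eu donor and XL665 acceptor anti-tag antibodies | times = compound-protein-antibody incubation 4 h at 22.5 °C | signal = TR-FRET, excitation 340 nm, emission 617 and 671 nm | measure = percent inhibition of core106 dimerization signal | controls = wells lacking GST-core106 and wells with excess unlabelled core106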
MBD2 inh = blocks human MBD2 binding to methylated DNA; Q9UBB5; TR-FRET, MBD2 binding to methylated oligonucleotide; inhibition, % at 4.4 µM; 370,000 tested, 0.31% active; AID 686964; in the data active means inhibition above about 13%
Target sequence (Q9UBB5 whole entry, looked up): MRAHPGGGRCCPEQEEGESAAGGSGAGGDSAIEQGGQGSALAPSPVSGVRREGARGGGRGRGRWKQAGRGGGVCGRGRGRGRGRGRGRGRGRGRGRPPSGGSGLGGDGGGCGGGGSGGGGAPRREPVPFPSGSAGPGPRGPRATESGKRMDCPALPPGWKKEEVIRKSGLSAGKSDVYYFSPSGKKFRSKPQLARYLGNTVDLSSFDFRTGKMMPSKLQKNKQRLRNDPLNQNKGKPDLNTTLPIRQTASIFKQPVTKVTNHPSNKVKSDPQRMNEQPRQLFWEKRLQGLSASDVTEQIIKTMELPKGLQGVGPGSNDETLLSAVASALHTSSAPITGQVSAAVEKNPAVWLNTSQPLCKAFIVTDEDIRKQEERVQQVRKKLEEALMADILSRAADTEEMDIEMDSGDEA
LEDGF integ inh = blocks HIV-1 LEDGF/p75-dependent DNA integration; TR-FRET IN-LEDGF/p75 DNA integration, Eu/Cy5; inhibition, % at 3.7 µM; 370,000 tested, 0.64% active; AID 743269;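 active means inhibition above the screen-wide mean plus 3 SD, cut at about 13% in these data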;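 further: signal is the Cy5 over europium emission ratio at 671 and 618 nm; 0% = plate median of compound wells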
UHRF1 ctr MBD2 = counter-screen for MBD2 inhibitors: human UHRF1 methylated DNA binding inhibitors; shares compounds with MBD2 inh; UHRF1 binding to methylated oligonucleotide, TR-FRET; inhibition, % at 4.4 µM; 1,000 tested, 25% active;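 further: UHRF1 SRA domain binding a labeled hemimethylated CpG hairpin DNA; 0% = vehicle only and 100% = reference inhibitor with vehicle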
MBD2 confirm = confirmation of human MBD2-DBD methylated oligonucleotide binding inhibitors; AID 720531; shares compounds with MBD2 inh; 1,000 tested, 26% active; inhibition, % at 4.4 µM; TR-FRET MBD2-DBD binding to methylated oligonucleotide; in the data active means inhibition above about 14%
IN multimer act = HIV-1 integrase multimerization activation, counter-screen | shares compounds with LEDGF integ inh | TR-FRET HIV-1 integrase multimerization, biochemical | activation, % at 7.7 µM | 2,000 tested, 17% active; in the data active means activation above about 8.9%
TRFRET interf = TR-FRET optical interference, LEDGF/p75 integration counter-screen; shares compounds with LEDGF integ inh; TR-FRET optical interference counterscreen, HIV-1 IN multimerization; inhibition, % at 7.7 µM; 2,000 tested, under 10 active; AID 1053135;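 active means inhibition above the mean over all tested compounds plus 3 SD, which no compound reached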;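 further: 0% = integrase with antibodies and DMSO and 100% = antibodies without integrase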
IN-LEDGF confirm = LEDGF/p75-dependent HIV-1 integration inhibition, confirmation; AID 1053136; inhibition, % at 3.7 µM; 2,000 tested, 36% active; TR-FRET LEDGF/p75-dependent HIV-1 integration, biochemical; shares compounds with LEDGF integ inh; in the data active means inhibition above about 14%
* marks the source's active call; other numbers are inactive results; i = inactive; nt = no result given. Rows were chosen to be rich in hits. Some 1.8% of all compounds tested hit in one or more screens of this group. Unless noted, no stated cut-off is given here; in the data, active means inhibition above about 21%; inactive means the rest.

SMILES	UHRF1 MBD2 ctr	TDP2 inh	core dimer inh	MBD2 inh	LEDGF integ inh	UHRF1 ctr MBD2	MBD2 confirm	IN multimer act	TRFRET interf	IN-LEDGF confirm
Cc1cccc(N=C2NC(=O)/C(=C/C=C/c3ccco3)S2)c1C	48*	14	59*	17*	49*	21*	9	9.7*	-35	63*
CC(C)CN1CN2Cc3cc(F)ccc3C2CS1(=O)=O (configuration not stated)	0	6	nt	-5	-2	nt	nt	nt	nt	nt
N#C/C(=C\c1ccc(O)c(O)c1)C(=O)Nc1cccc2ncccc12	28*	-9	65*	21*	49*	13	11	72*	-256	85*
Cc1ccc(/C=C/C(=O)NCc2ccco2)o1	54*	14	5	14*	37*	48*	17*	13*	-66	60*
CC1CC(C)CN(C(=O)COC(=O)c2ccc(N3CCCC3=O)cc2)C1 (configuration not stated)	-2	-4	nt	-6	0	nt	nt	nt	nt	nt
COc1ccc(NC(=O)CSc2sc3c(O)cc(=O)[nH]c3c2C#N)c(OC)c1	56*	0	12	30*	16*	22*	12	21*	-106	34*
CCOC(=O)N1CCN(C(=O)C[C@@H]2C[C@@]3(C(=O)OCC)CCCC=C3N(Cc3ccccc3)C2=O)CC1	-2	8	nt	-3	5	nt	nt	nt	nt	nt
O=C(N[C@@H](Cc1cccnc1)C(=O)N1CCC[C@H]1C(=O)NCCc1ccccc1Cl)c1ccccc1	0	2	nt	-1	1	nt	nt	nt	nt	nt
O=C(N/N=C/c1ccc(F)cc1)c1cc(-c2ccco2)nc2ccccc12	28*	1	69*	19*	15*	52*	36*	24*	-118	48*
CCN=C1NC(CCc2ccccc2)C(C(=O)OC)=C(C)N1Cc1ccccc1C(F)(F)F (configuration not stated)	1	-3	nt	1	6	nt	nt	nt	nt	nt
O=C1C=C(O)c2c(O)cc(O)c(O)c2C1=O	77*	-5	-56	49*	60*	51*	26*	103*	i	84*
Cc1ccc(-c2nnc(SCC(=O)Nc3ccc4c(c3)OCCO4)n2-c2ccc(Cl)cc2)cc1	-3	-1	nt	-3	2	nt	nt	nt	nt	nt
O=C(/C=C/c1ccco1)c1cccnc1	84*	-2	5	31*	67*	44*	20*	3	-15	51*
CCOC(=O)C(C)N1C(=O)S/C(=C\c2ccc(-c3ccccc3C(=O)O)o2)C1=O (configuration not stated)	55*	-6	15	31*	18*	49*	16*	6	-20	18*
N#C/C(=C\c1cc(O)c(O)c(O)c1)C(N)=O	47*	-2	-23	32*	68*	3	-11	31*	-154	31*
CC1CCC2(CCC(=O)N2CCCOC(=O)NC(C)(C)C)CC1 (configuration not stated)	2	2	nt	6	4	nt	nt	nt	nt	nt
Cc1ccc(F)cc1C(=O)N(Cc1ccccn1)CC1CCCO1 (configuration not stated)	-1	3	nt	6	0	nt	nt	nt	nt	nt
CCOC(=O)[C@@]12CCCC=C1N(CCc1ccc(Cl)cc1)C(=O)[C@H]2CC(=O)NCC1CCCCC1	-1	0	nt	-1	-1	nt	nt	nt	nt	nt
O=C(NC1CCCCN(Cc2cccc(Cl)c2)C1=O)c1ccc(-c2ccccc2)cc1 (configuration not stated)	1	10	nt	-3	-4	nt	nt	nt	nt	nt
Cc1cc(O)c(Sc2ncn[nH]2)cc1NS(=O)(=O)c1ccc(Cl)cc1	0	0	nt	-5	6	nt	nt	nt	nt	nt
O=C(N/C=C/c1ccco1)OCc1ccccc1	24*	-4	39	15*	36*	26*	27*	31*	-156	36*
